Laboratory results as given in ChEMBL document CHEMBL4673235, “Synthesis and biological evaluation of ethacrynic acid derivatives bearing sulfonamides as potent anti-cancer agents” (Bioorg Med Chem Lett, 2020).

Assays:
HCT-116 [1] = assay: Cytotoxicity against human HCT-116 cells assessed as cell viability at 10 uM by CellTiter Glo luminescent assay relative to control; type: functional; conditions: read-out: Activity
How it was run: (§1)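 Single-concentration screen at 10 µM; percentage viability measured by CellTiter-Glo luminescent quantitation of ATP in metabolically active cells.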

HL-60 [2] = assay: Cytotoxicity against human HL-60 cells assessed as reduction in cell viability by CellTiter Glo luminescent assay; type: functional, cell-based
How it was run: (§2)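 CellTiter-Glo luminescent read-out of cellular ATP, taken as proportional to viable cell number; percentage viability measured and IC50 derived. MRC5 used as normal (non-cancer) line.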

HL-60 [3] = assay: Cytotoxicity against human HL-60 cells assessed as cell viability at 10 uM by CellTiter Glo luminescent assay relative to control; type: functional; conditions: read-out: Activity; how it was run: as §1
HCT-116 [4] = assay: Cytotoxicity against human HCT-116 cells assessed as reduction in cell viability by CellTiter Glo luminescent assay; type: functional, cell-based; how it was run: as §2
[5] = Selectivity index, ratio of IC50 for human MRC5 cells to IC50 for human MCF7 cells by CellTiter Glo luminescent assay; type: toxicity; conditions: MRC5 cells versus MCF7 cells, read-out: Ratio IC50
How it was run: (§3)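 Safety ratio computed as IC50 in MRC5 normal cells divided by IC50 in the cancer line, both from CellTiter-Glo ATP-luminescence viability assays.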

PC-3 = assay: Cytotoxicity against human PC-3 cells assessed as reduction in cell viability by CellTiter Glo luminescent assay; type: functional, cell-based; how it was run: as §2
[6] = Selectivity index, ratio of IC50 for human MRC5 cells to IC50 for human SK-OV-3 cells by CellTiter Glo luminescent assay; type: toxicity; conditions: MRC5 cells versus SK-OV-3 cells, read-out: Ratio IC50; how it was run: as §3
[7] = Selectivity index, ratio of IC50 for human MRC5 cells to IC50 for human HL60 cells by CellTiter Glo luminescent assay; type: toxicity; conditions: MRC5 cells versus HL60 cells, read-out: Ratio IC50
[8] = Selectivity index, ratio of IC50 for human MRC5 cells to IC50 for human U-87 MG cells by CellTiter Glo luminescent assay; type: toxicity; conditions: MRC5 cells versus U-87 MG cells, read-out: Ratio IC50; how it was run: as §3
MRC5 = assay: Cytotoxicity against human MRC5 cells assessed as reduction in cell viability by CellTiter Glo luminescent assay; type: cell-based; how it was run: as §2
[9] = Selectivity index, ratio of IC50 for human MRC5 cells to IC50 for human HCT-116 cells by CellTiter Glo luminescent assay; type: toxicity; conditions: MRC5 cells versus HCT-116 cells, read-out: Ratio IC50; how it was run: as §3
U-87 MG = assay: Cytotoxicity against human U-87 MG cells assessed as reduction in cell viability by CellTiter Glo luminescent assay; type: functional, cell-based, U-87MG ATCC; how it was run: as §2
MCF7 = assay: Cytotoxicity against human MCF7 cells assessed as reduction in cell viability by CellTiter Glo luminescent assay; type: functional, cell-based; how it was run: as §2
A549 = assay: Cytotoxicity against human A549 cells assessed as reduction in cell viability by CellTiter Glo luminescent assay; type: functional, cell-based; how it was run: as §2
[10] = Selectivity index, ratio of IC50 for human MRC5 cells to IC50 for human A549 cells by CellTiter Glo luminescent assay; type: toxicity; conditions: MRC5 cells versus A549 cells, read-out: Ratio IC50; how it was run: as §3
SK-OV-3 = assay: Cytotoxicity against human SK-OV-3 cells assessed as reduction in cell viability by CellTiter Glo luminescent assay; type: functional, cell-based; how it was run: as §2
[11] = Selectivity index, ratio of IC50 for human MRC5 cells to IC50 for human PC-3 cells by CellTiter Glo luminescent assay; type: toxicity; conditions: MRC5 cells versus PC-3 cells, read-out: Ratio IC50; how it was run: as §3

SMILES | viability at 10 µM (HCT-116 [1]) | IC50 (HL-60 [2]) | viability at 10 µM (HL-60 [3]) | further results
C=C(CC)C(=O)c1ccc(OCC(=O)NCCNS(C)(=O)=O)c(Cl)c1Cl | 62% | 940 nM | 21% | 
C=C(CC)C(=O)c1ccc(OCC(=O)NCCNS(=O)(=O)c2ccc(OC)c(OC)c2)c(Cl)c1Cl | 97% | 3360 nM | 19% | 
C=C(CC)C(=O)c1ccc(OCC(=O)N2CCN(S(=O)(=O)c3cccc4cccnc34)CC2)c(Cl)c1Cl | 100% | 2980 nM | 28% | 
C=C(CC)C(=O)c1ccc(OCC(=O)NCCNS(=O)(=O)c2ccc([N+](=O)[O-])cc2)c(Cl)c1Cl | 59% | 580 nM | 27% | 
C=C(CC)C(=O)c1ccc(OCC(=O)N2CCN(S(=O)(=O)c3cc(Cl)ccc3OC)CC2)c(Cl)c1Cl | 75% | 1410 nM | 24% | 
C=C(CC)C(=O)c1ccc(OCC(=O)NC2CCN(S(=O)(=O)c3ccc(OC)cc3)CC2)c(Cl)c1Cl | 45% | 630 nM | 25% | IC50 (HCT-116 [4]): 1150 nM; selectivity ratio [5]: 33.8; IC50 (PC-3): 112 nM; selectivity ratio [6]: 14; selectivity ratio [7]: 6.85; selectivity ratio [8]: 18.1; IC50 (MRC5): 4320 nM; selectivity ratio [9]: 3.75; IC50 (U-87 MG): 238 nM; IC50 (MCF7): 128 nM; IC50 (A549): 67 nM; selectivity ratio [10]: 63.8; IC50 (SK-OV-3): 309 nM; selectivity ratio [11]: 38.6
C=C(CC)C(=O)c1ccc(OCC(=O)NC2CCN(S(=O)(=O)c3ccc(C)cc3)CC2)c(Cl)c1Cl | 100% | 980 nM | 25% | 
C=C(CC)C(=O)c1ccc(OCC(=O)N2CCN(S(=O)(=O)c3ccc(OC)cc3OC)CC2)c(Cl)c1Cl | 40% | 3190 nM | 15% | 
C=C(CC)C(=O)c1ccc(OCC(=O)N2CCN(S(=O)(=O)C3CCCCC3)CC2)c(Cl)c1Cl | 100% | 2320 nM | 32% | 
C=C(CC)C(=O)c1ccc(OCC(=O)NC2CCN(S(=O)(=O)c3cc(Cl)ccc3OC)CC2)c(Cl)c1Cl |  | 700 nM | 16% | IC50 (HCT-116 [4]): 790 nM; selectivity ratio [5]: 9.27; IC50 (PC-3): 76 nM; selectivity ratio [6]: 6; selectivity ratio [7]: 1.28; selectivity ratio [8]: 2.93; IC50 (MRC5): 900 nM; selectivity ratio [9]: 1.13; IC50 (U-87 MG): 307 nM; IC50 (MCF7): 97 nM; IC50 (A549): 55 nM; selectivity ratio [10]: 16.3; IC50 (SK-OV-3): 150 nM; selectivity ratio [11]: 11.8
C=C(CC)C(=O)c1ccc(OCC(=O)NCCNS(=O)(=O)c2cccc3cccnc23)c(Cl)c1Cl | 100% | 1330 nM | 20% | 
C=C(CC)C(=O)c1ccc(OCC(=O)NCCNS(=O)(=O)c2ccc(OC)cc2OC)c(Cl)c1Cl | 77% | 2790 nM | 35% | 
C=C(CC)C(=O)c1ccc(OCC(=O)N2CCN(S(=O)(=O)c3ccc([N+](=O)[O-])cc3)CC2)c(Cl)c1Cl | 100% | 3260 nM | 24% | 
C=C(CC)C(=O)c1ccc(OCC(=O)NC2CCN(S(=O)(=O)C3CCCCC3)CC2)c(Cl)c1Cl | 61% | 2940 nM | 41% | 
